Test results reported in ChEMBL document CHEMBL4346686, “Discovery and biological evaluation of novel androgen receptor antagonist for castration-resistant prostate cancer” (Eur J Med Chem, 2019).

Legend:
[1] = system: L02; test: Antiproliferative activity against human L02 cells assessed as reduction in cell viability incubated for 6 days by CCK8 assay; format: cell-based; conditions: L02, 144 h
In short: (§1)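 Cells seeded (2×10^4 per well for VCaP, 1–3×10^3 for the others) and compound added after 24 h as a 9-point, 3-fold serial dilution. Exposure 6 days, then CCK-8 for 1–4 h and absorbance at 450 nm. IC50 from curve fit, mean of at least two independent experiments run in duplicate.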

[2] = system: PC-3; test: Antiproliferative activity against human PC3 cells assessed as reduction in cell viability incubated for 6 days by CCK8 assay; format: functional, cell-based; conditions: PC-3, 144 h; in short: as §1
[3] = Antiproliferative activity against human LNCaP-AR cells assessed as reduction in cell viability incubated for 6 days by CCK8 assay; format: functional, cell-based; conditions: 144 h; in short: as §1
[4] = system: CWR22R; test: Antiproliferative activity against human 22Rv1 cells assessed as reduction in cell viability incubated for 6 days by CCK8 assay; format: functional, cell-based; conditions: 22Rv1, 144 h; in short: as §1
[5] = system: VCaP; test: Antitumor activity against human VCaP cells xenografted in BALB/c nude mouse assessed as inhibition of tumor growth at 30 mg/kg, po qd administered for 40 days relative to control; format: functional
In short: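 Male BALB/c nude mice, 5 weeks old, s.c. 1 × 10^7 VCaP cells in DMEM/Matrigel (1:1). Castrated under Nembutal at 150–200 mm3 and randomized (n = 8–10). Once tumors regrew to 200–350 mm3, oral 30 mg/kg qd for 40 days. TGI = [1 − (T − T0)/(C − C0)] × 100 from mean tumor volumes on first and last treatment days.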

[6] = Toxicity in BALB/c nude mouse xenografted with human VCaP cells assessed as weight loss at 30 mg/kg, po qd administered for 40 days relative to control; format: organism-based; conditions: in vivo, 960 h

`CNC(=O)c1ccc(N2C(=S)N(c3ccc(C#N)c(C(F)(F)F)c3)C(=O)C2(C)C)cc1F` [ENZALUTAMIDE] gave an IC50 [1] of 17.1 µM, an IC50 [2] greater than 30 µM and an IC50 [3] of 0.19 µM. For the same compound, the IC50 [4] was greater than 30 µM, the TGI [5] was 43% and the Activity [6] was “Non-Toxic”.
